Bioassay records as filed in PubChem BioAssay.
NPY-Y1 PAM-ag: NPY-Y1 receptor potentiators or agonists, primary screen, cell-based; NPY-Y1 expressing cells, potentiator/agonist activation; activation, % at 3.6 µM; 220,000 tested, 0.37% active; in the data active = activation above about 33%, passing the limit was not always enough;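 note: cells stimulated with NPY at EC10 then isoproterenol at EC100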
NPY-Y1 antag: NPY-Y1 receptor antagonists, primary screen, cell-based. inhibition, % at 3.6 µM. 200,000 tested, 1% active. AID 1040, 2008. HEK293-CNG Y1 cells, membrane potential fluorescence; NPY at EC95, then isoproterenol;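 active = inhibition above the campaign mean inhibition of all tested compounds plus 3 SD, cut at about 20% in these data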
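Assay system: HEK293 Y1/CNG channel cell line; Doses: single compound dose of 3.6 µM, 0.4% DMSO; Timing: dye 3 h, compound 60 min room temperature, stimulation 45 min; Technique: Membrane-potential fluorescent dye readout; Measure: % inhibition of NPY effect.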
NPY-Y2 antag: NPY-Y2 receptor antagonists, primary screen, cell-based | Neuropeptide Y receptor type 2 (Homo sapiens), P49146 | NPY-Y2 expressing cells, antagonist mode | inhibition, % at 2.7 µM | 140,000 tested, 0.99% active | AID 793, 2007; in the data active = inhibition above about 17%
Target sequence (P49146 whole entry, looked up): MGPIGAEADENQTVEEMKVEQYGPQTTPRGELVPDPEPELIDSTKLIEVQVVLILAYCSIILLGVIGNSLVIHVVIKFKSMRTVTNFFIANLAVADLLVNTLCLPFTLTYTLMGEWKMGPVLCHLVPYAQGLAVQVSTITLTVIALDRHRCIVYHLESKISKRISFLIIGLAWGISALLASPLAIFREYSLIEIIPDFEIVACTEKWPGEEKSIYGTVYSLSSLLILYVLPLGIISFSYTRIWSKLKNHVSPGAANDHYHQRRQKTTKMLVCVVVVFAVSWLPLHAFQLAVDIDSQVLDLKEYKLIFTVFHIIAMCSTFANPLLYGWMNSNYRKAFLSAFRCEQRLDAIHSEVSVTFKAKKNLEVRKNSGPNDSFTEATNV
NPY2 pot ag: NPY-Y2 potentiators or agonists, primary screen, cell-based | Neuropeptide Y receptor type 2 (Homo sapiens), P49146 | cells expressing NPY-Y2, potentiator/agonist read-out | activation, % at 3.6 µM | 220,000 tested, 0.45% active; in the data active = activation above about 27%;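 note: cells stimulated with NPY near EC25 plus isoproterenol at EC100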
NPY-Y1 antag ct: NPY-Y1 receptor antagonists, selectivity check, counter-screen for NPY-Y2 antagonist project, cell-based. shares compounds with NPY-Y2 antag. cell-based NPY-Y1 antagonism counterscreen. inhibition, % at 3.6 µM. 710 tested, 19% active. AID 1256, 2008; in the data active = inhibition above about 20%;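 note: cells challenged with NPY then isoproterenol with cAMP sensed through a CNG channel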
NPY2 antag conf: NPY-Y2 receptor antagonists, retest of hits, confirmation, HEK293-CNG cells, membrane potential fluorescence, triplicate | shares compounds with NPY-Y2 antag | HEK293 NPY-Y2 CNG channel | inhibition, % at 2.8 µM | 710 tested, 32% active;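 active = mean inhibition of triplicate wells above the hit cutoff set in the primary screen, cut at about 17% in these data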
Numbers stand for hits; n = inactive; x = not tested or not shown. Shown are actives, neighbours in structure and some others; about 1.8% of the full set was active somewhere.

SMILES | NPY-Y1 PAM-ag | NPY-Y1 antag | NPY-Y2 antag | NPY2 pot ag | NPY-Y1 antag ct | NPY2 antag conf
CCCc1cc(-c2[nH]ncc2-c2ccc3c(c2)OCCCO3)c(O)cc1OC | n | n | n | n | x | x
Cc1ccc(Nc2nc(N)nc(CSc3nc(C)cc(C)n3)n2)cc1 | n | n | 29 | n | n | n
COc1ccccc1NC(=O)c1ccc(-c2ccc(Br)cc2)o1 | n | n | 21 | n | 21 | 43
CCCOc1ccc(Br)cc1/C=N/O | n | n | 18 | n | 21 | n
C=CC(C)Sc1nc2c(c(=O)n(C)c(=O)n2C)n1Cc1ccccc1Cl (stereo not given) | n | n | 18 | n | n | n
CC(C)CCn1c(-c2nonc2N)nc2ccccc21 | n | n | 18.5 | n | n | n
CN(C)S(=O)(=O)N(CC(=O)Nc1ccc(F)c(F)c1)c1ccccc1 | n | n | n | n | x | x
Cc1cc(C)c2c(=O)[nH]c(SCC(=O)Nc3ccccc3)nc2n1 | n | n | 18.7 | n | n | n
Cc1ccc(-c2nc(=S)c3c(n2Cc2ccco2)CC(C)(C)OC3)cc1 | n | n | 18 | n | 21 | n
N#C/C(=C\c1cn[nH]c1-c1ccccc1)C(=O)NC1CCCCCC1 | n | n | n | n | x | x
CCc1cccc(CC)c1NC(=O)c1ccccc1CCc1ccccc1 | n | n | 18.7 | n | 28.2 | n
CC(/C=C/C(=O)c1ccc(C)cc1)=C\c1ccccc1 | n | n | n | n | x | x
COc1cccc(-c2nc(-c3ccc(NC(=O)Cc4ccccc4OC)cc3)no2)c1 | n | n | 23 | n | n | 115
Cc1cc(S(=O)(=O)N2CCN(c3ccccc3C)CC2)ccc1F | n | n | n | n | x | x
CCCCc1nnc(NC(=O)C(C)Sc2nc(C)cc(=O)[nH]2)s1 (stereo not given) | n | n | 20 | n | n | n
COC(=O)Cn1c(=N)n(CCN2CCCCC2)c2ccccc21 | n | n | n | n | x | x
COCC(=O)NCCNc1nc2ccc(C)cc2cc1C | n | n | n | n | x | x
CS(=O)(=O)Nc1ccc(C(=O)NCCSCc2c(F)cccc2Cl)cc1 | n | n | x | n | x | x
Cn1ccc(CC(=O)N2CCC(N3CCC(C(=O)N4CCCC4)CC3)CC2)c1 | n | x | x | n | x | x
COC(=O)C(C)N(C(=O)c1ccc(C(=O)c2ccccc2)cc1)c1c(C)cccc1C (stereo not given) | n | n | 19 | n | n | n
CCc1ccc(/C=C2\Oc3c(ccc(O)c3CN3CCN(CCO)CC3)C2=O)cc1 | n | x | x | n | x | x
C#CCn1c(=NC(=O)c2cccs2)sc2cccc(OC)c21 | n | n | 23 | n | n | n
CCOc1cccc(Nc2cc3n(c(=O)n2)CCc2cc(OC)c(OC)cc2-3)c1 | n | n | 18 | n | 38 | 65
CCOC(=O)c1c(C)oc2cc(Cl)c(O)c(CN(C)C)c12 | n | x | x | n | x | x
Cc1ccccc1NC(=O)Cn1nnc2c(cnn2-c2ccc(F)cc2)c1=O | n | n | 24 | n | n | n
SMILES | NPY-Y1 PAM-ag | NPY-Y1 antag | NPY-Y2 antag | NPY2 pot ag | NPY-Y1 antag ct | NPY2 antag conf
CCCCNC(=O)c1onc(CSc2ccccc2F)c1C(=O)O | n | n | 37 | n | n | 18
CCN(CC)c1ccc(C2C(C(=O)OC(C)C)C(=O)CC(C)(O)C2C(=O)OC(C)C)cc1 (stereo not given) | n | n | 19 | n | n | n
COCCOC(=O)c1[nH]c2c(c1C)C(=O)CC(c1ccco1)C2 (stereo not given) | n | n | 31.7 | n | n | n
CCc1[nH]nc2c1C(c1cccnc1)C(C#N)=C(N)O2 (stereo not given) | n | n | n | n | x | x
Fc1ccc(-c2nnn(Cc3nc4ccccc4s3)n2)cc1 | n | n | n | n | x | x
Cc1nn(Cc2ccccc2Cl)c(C)c1C(=O)NCc1ccco1 | n | n | n | n | x | x
Cc1ccc(N(CC(=O)NCc2ccccc2Cl)S(=O)(=O)c2cccs2)cc1 | n | n | 22 | n | n | n
Cc1ccc(Cc2nnc3n(-c4ccccc4)nc(C(=O)c4ccccc4)n3c2=O)cc1 | n | n | 17 | n | 40 | 67
OCC1(CCCc2ccccc2)CCN(Cc2cc(F)ccc2F)CC1 | n | n | x | n | x | x
COc1ccc(S(=O)(=O)Nc2ccccc2OC)cc1NC(=O)c1cc2ccccc2oc1=O | n | n | n | n | x | x
COc1cc(CC(=O)OCC(=O)Nc2cc([N+](=O)[O-])ccc2Cl)cc(OC)c1OC | n | n | n | n | x | x
O=S(=O)(Nc1ncn[nH]1)c1ccc2ccccc2c1 | n | n | n | n | x | x
Cc1ccccc1CC1(CO)CCCN(C(=O)c2ccc(F)cc2)C1 (stereo not given) | n | n | x | n | x | x
COC(=O)c1nn(-c2ccccc2)c2nnc(Cc3ccc(C)cc3)c(=O)n12 | n | n | n | n | x | x
Cc1cccc(NC(=O)Cn2cnc3c(oc4ccccc43)c2=O)c1C | n | n | x | n | x | x
COc1ccc(OCC(=O)Nc2cccc3cccnc23)cc1 | n | n | 48.4 | n | n | 23.6
Cc1ccc2nc(Cl)c(CN(Cc3cccs3)C(=O)C3CC3)cc2c1 | n | n | 18.9 | n | n | n
O=C(NC1CCCCC1)C(c1ccc2ncccc2c1)N(Cc1ccc(F)cc1)C(=O)c1cccs1 (stereo not given) | n | n | 31 | n | n | n
CCOC(=O)c1c(NC(=O)CSC2=NN3CCCC(=O)N=C3S2)sc2c1CCCCC2 | n | n | 19 | n | 25 | 43
O=C(Nc1nc2ccccc2[nH]1)c1ccc(Br)o1 | n | n | x | n | x | x
CCCCCCCCCS(=O)(=O)N/N=C/c1cccc([N+](=O)[O-])c1 | n | n | 24 | n | n | 21
COc1ccc(NC(=O)O/N=C/c2ccncc2)cc1 | n | n | x | n | x | x
S=C(NCCc1ccccc1)N/N=C/c1cccc(Cl)c1Cl | n | n | 26 | n | 31 | 50
CO/N=C/C(=N\Nc1ccccc1)C(=O)c1ccccc1 | n | n | x | n | x | x
Cc1ccc(CSc2nnc(-c3cccc(S(=O)(=O)N4CCOCC4)c3)n2CC(C)C)cc1 | n | n | 18 | n | n | n
CCOC(=O)c1c(NC(C)=O)sc2c(OCCN(CC)CC)c(Br)ccc12 | n | n | x | n | x | x
CN(C)c1ccc(/C=C2\SC(=O)N(CC(O)Cn3c4ccccc4c4ccccc43)C2=O)cc1 (stereo not given) | n | n | 21 | n | 26 | n
CCCCOC(=O)Nc1nc(C)c(C(=O)OCC)s1 | n | n | 18 | n | n | n
